The results in this text go back to ChEMBL document CHEMBL1141335, “Epicoccamides B-D, glycosylated tetramic acid derivatives from an Epicoccum sp. associated with the tree fungus Pholiota squarrosa” (J Nat Prod, 2007).

Activity calls are given as the source filed them. The calls are words filed in the database; no cut-off is given here.

One data set relates to K562. Briefly: Antiproliferative activity against human K562 cells. Format: functional.
A short description of data set [1]: Antiproliferative activity against mouse L929 cells. Format: cell-based.
The next data set concerns HeLa. Briefly: Cytotoxicity against human HeLa cells. Format: functional. The conditions noted are these: for CC50: Homo sapiens, HeLa. The essentials:
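HeLa Ohio cells grown 2 days to confluent monolayers, then growth medium replaced with nine 2-fold compound dilutions in test medium. Incubated 72 h at 37 °C, 5% CO2. Cells fixed, washed and stained, with OD read at 660 nm. Viability taken as % of six untreated controls. CC50 calculated from the mean dose–response curve of two assays.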

In data set [2] the test system is Remotididymella destructiva. Briefly: Induction of pigment formation in Phoma destructiva at 1.7 mM. Format: functional, organism-based. The essentials: (§1)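 Phoma destructiva vegetative mycelium grown on malt agar plates (malt extract, glucose, yeast extract, (NH4)2SO4, pH 6.0), set up like an agar-well diffusion assay. 50 µL of purified metabolite placed in 9 mm agar wells. Plates incubated for three days, then scored visually for changes in pigment and aerial mycelium formation.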

The test system of data set [3] is Remotididymella destructiva. Briefly: Induction of morphogenesis in Phoma destructiva at 1.7 mM. Format: functional, organism-based. The essentials:
as §1

The GI50 is the concentration giving 50% growth inhibition. The term CC50 denotes the concentration that lowers cell viability or growth by half. High values mean better tolerance by the cells, low ones harm at low concentration. `CC(CCCCCCCCCCCCCCO[C@@H]1O[C@H](CO)[C@@H](O)[C@H](O)[C@@H]1O)C(=O)C1=C(O)N(C)C(C)C1=O` (stereo partly drawn): the GI50 (with K562; in data set [1]) was more than 90 µM throughout. In the data set with HeLa, the CC10 amounted to 51.3 µM. In the data set on HeLa, this compound displayed a CC50 of more than 90 µM.

Turning to `CC(=O)O[C@@H]1[C@H](O)[C@H](OCCCCCCCCCCCCCCC(C)C(=O)C2=C(O)N(C)C(C)C2=O)O[C@H](CO)[C@H]1O` (stereo partly drawn), the GI50 in the data set with K562 was 52.7 µM. The compound also returned a GI50 in data set [1] of 71.1 µM. In the data set with HeLa, this compound showed a CC10 of 26.2 µM and a CC50 of 44.2 µM.

As for `CC(=O)OC[C@H]1O[C@@H](OCCCCCCCCCCCCCCC(C)C(=O)C2=C(O)N(C)C(C)C2=O)[C@@H](O)[C@@H](O)[C@@H]1O` (stereo partly drawn) [EPICOCCAMIDE C], the GI50 in the data set with K562 came out at 33.7 µM; in data set [1] it was 57.2 µM. The CC10 with HeLa amounted to 13.6 µM. Further, the CC50 in the data set with HeLa was determined as 29 µM.

With `CC(CCCCCCCCCCCCCCCCO[C@@H]1O[C@H](CO)[C@@H](O)[C@H](O)[C@@H]1O)C(=O)C1=C(O)N(C)C(C)C1=O` (stereo partly drawn) [EPICOCCAMIDE D], the GI50 was 33.3 µM with K562 and 50.5 µM in data set [1]. For the same compound, the outcome in data set [2] and in data set [3] was Active. This compound came in with a CC10 in the data set on HeLa of 11.6 µM. In addition, in the data set with HeLa, the CC50 was 17 µM.
